Measurements reported in the M2OR odorant receptor database.

Target: T1, OR1A2 (Homo sapiens) (UniProt Q9Y585)
T1 sequence (whole entry): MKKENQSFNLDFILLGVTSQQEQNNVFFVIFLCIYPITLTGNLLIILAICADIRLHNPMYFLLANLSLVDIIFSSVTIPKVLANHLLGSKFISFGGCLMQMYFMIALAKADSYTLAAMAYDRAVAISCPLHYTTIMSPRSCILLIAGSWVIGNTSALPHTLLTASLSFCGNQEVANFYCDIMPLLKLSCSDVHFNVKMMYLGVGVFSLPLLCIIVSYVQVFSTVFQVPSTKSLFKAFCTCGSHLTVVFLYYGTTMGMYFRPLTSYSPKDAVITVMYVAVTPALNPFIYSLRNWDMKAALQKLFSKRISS
Settings: stereoisomer not certain
Procedure, shortened: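 Each receptor–molecule pair is labelled responsive or non-responsive (inactive) according to whether the original authors judged the measured signal statistically different from baseline. The data were taken from the main text and supplementary material of published papers and checked for typos and inconsistencies. Assay methods differed by source, with transient luciferase assays in mammalian cell lines being common.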
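Note: active if original authors judged signal statistically different from baseline.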

Row | SMILES | odorant receptor agonist call
1 | C=CC(O)CCCCC (centres undefined) | inactive
2 | C=CC(C)(O)CCC=C(C)CCC=C(C)C (centres undefined) | active
3 | CC(C)=CCCC(C)=CCCC(C)=CCO | inactive
4 | CCC(C)c1nccnc1OC (centres undefined) | inactive
5 | CCCCC(=O)O | inactive
6 | CC(C)=CCCC(C)=CC#N | inactive
7 | CCCCCC=CCCC=O | active
8 | CCCC(C)C=O (centres undefined) | inactive
9 | COc1nccnc1CC(C)C | inactive
10 | CC(=O)C=CC1C(C)=CCCC1(C)C (centres undefined) | active
11 | C=CC(C)=CCC=C(C)CCC=C(C)C | inactive
12 | CCCCCCO | inactive
13 | CC=CC(=O)C1=C(C)CCCC1(C)C | inactive
14 | CCCCCCC(=O)[O-].[H+] | inactive
15 | O=C([O-])CCCCC(=O)[O-].[H+].[H+] | inactive
16 | Cc1nccnc1C | inactive
17 | CCc1ncc(C)nc1CC | inactive
18 | CCCCC=CC=CC=O | inactive
19 | COC(C=C(C)CCC=C(C)C)OC | inactive
20 | CCCCCCCCCO | inactive
21 | O=C([O-])CCC(=O)[O-].[H+].[H+] | inactive
22 | CCC=CCCC=CC=O | inactive
23 | CCc1nccnc1CC | inactive
24 | CC=CC(=O)C1=C(C)C=CCC1(C)C | inactive
25 | CC(C)=CCCC(C)CCO (centres undefined) | active
26 | C=C(C)C1CC=C(C)C(OC(C)=O)C1 (centres undefined) | inactive
27 | C1CCNC1 | inactive
28 | COc1nccnc1C(C)C | inactive
29 | CCCCCO | inactive
